High-throughput results: PubChem, Sanford-Burnham Center for Chemical Genomics
In the library only some 2.5% were active in any assay of this set; here they are far more common.
SENP8 block-1 – blocks the human protease SENP8. Q96LD8. purified SENP8, Z-RLRGG-aminoluciferin cleavage, luminescence. inhibition, % at 10 µM. 330,000 tested, 1.2% active; in the data active means inhibition above about 50%
SENP1 inh – blocks the human SENP1 SUMO protease catalytic domain; recombinant SENP1 catalytic domain, CyPet-SUMO1-YPet FRET cleavage; inhibition, % at 10 µM; 360,000 tested, 0.21% active;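 active means inhibition at least 30% at 10 µM, raw YFP signal under a set limit, fluorescence ratio 0.5 to 1.5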;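 further: 0% = enzyme with DMSO and 100% = no enzyme wells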
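Controls: no-enzyme wells low, DMSO-plus-enzyme wells high control. Test system: human recombinant His6-tagged SENP1 catalytic domain enzyme. Reagent: SFCypet-SUMO1-SFYpet FRET protein substrate, 25 nM final. Doses: one dose per compound, 10 µM, 0.5% DMSO. Detection: FRET, CFP and YFP emission. Timing: 50 min reaction at room temperature.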
SENP7 inh – blocks the human protease SENP7; Q9BQF6; recombinant SENP7, Z-RLRGG-aminoluciferin luminescence, 40 min; inhibition, % at 5 µM; 330,000 tested, 1.5% active;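 active means inhibition above about 50% at the single test dose, limit read from the data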;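 further: plate controls were DMSO with enzyme for no effect and no enzyme buffer wells for full effect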
Target sequence (Q9BQF6 706-1050 limits assumed): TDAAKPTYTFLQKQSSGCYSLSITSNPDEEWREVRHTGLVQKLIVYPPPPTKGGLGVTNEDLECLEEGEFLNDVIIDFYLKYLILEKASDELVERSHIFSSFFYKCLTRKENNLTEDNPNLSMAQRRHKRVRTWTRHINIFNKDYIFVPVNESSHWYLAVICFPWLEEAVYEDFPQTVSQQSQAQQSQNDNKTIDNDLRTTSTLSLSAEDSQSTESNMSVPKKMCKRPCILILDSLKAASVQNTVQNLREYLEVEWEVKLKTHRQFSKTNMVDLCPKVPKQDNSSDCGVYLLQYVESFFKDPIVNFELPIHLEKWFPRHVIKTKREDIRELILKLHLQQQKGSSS
SENP8 block-2 – inhibitors of human SENP8 protease; recombinant SENP8, Nedd8 substrate fluorescence; inhibition, % at 20 µM; 360,000 tested, 0.64% active; in the data active means inhibition mostly above about 40%, no sharp cut-off; inactive means mostly below about 27%
SENP6 block – inhibitors of human SENP6 protease; 330,000 tested, 1.8% active; Q9GZR1; inhibition, % at 10 µM; AID 2599; Recombinant SENP6 catalytic domain, aminoluciferin luminescence;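 active means inhibition above about 50% at the single tested dose, limit read from the data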;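 further: plate controls were DMSO wells with enzyme for no effect and DMSO wells lacking enzyme for full effect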
SENP8 confirm – confirmation of human SENP8 protease inhibitors | shares compounds with SENP7 inh | Recombinant SENP8, Z-RLRGG-aminoluciferin luminescence, 60 min | inhibition, % at 12.5 µM | 6,200 tested, 40% active | AID 488912;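 active means mean inhibition across replicates above about 50%, limit read from the data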
SENP6 conf – confirmation of human SENP6 protease inhibitors. 6,200 tested, 58% active. inhibition, % at 12.5 µM. shares compounds with SENP7 inh. recombinant SENP6, Z-RLRGG-aminoluciferin luminescence
SENP7 conf – human SENP7 inhibition, confirmed; shares compounds with SENP7 inh; recombinant SENP7, Z-RLRGG-aminoluciferin luminescence, 40 min; inhibition, % at 12.5 µM; 6,200 tested, 69% active; AID 488917
Casp3 SENP sel – caspase-3 inhibition (SENP selectivity assay). shares compounds with SENP7 inh. purified caspase-3, Z-DEVD-aminoluciferin luminescence, 60 min. inhibition, % at 12.5 µM. 6,200 tested, 60% active;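 active means mean inhibition above about 50%, limit read from the data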;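 further: plate controls were enzyme with DMSO for no effect and wells without caspase-3 for full effect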
Luc interf – counter-screen for SENP inhibitors: luminescence interference; shares compounds with SENP7 inh; Pre-incubated SENP8/Z-RLRGG-aminoluciferin, luciferase luminescence interference; inhibition, % at 12.5 µM; 6,200 tested, 39% active; AID 488919;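 active means mean inhibition above about 50% when retested at one dose, limit read from the data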;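 further: plate controls were DMSO wells with completed reaction for no effect and substrate without enzyme for full effect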
* marks the source's active call; other numbers are inactive results; i = inactive; x = not tested or not shown.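 How the source made its calls, unless noted: active means mean inhibition above about 50% in the one-dose retest (limit read from the data); inactive means the rest.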

SMILES	SENP8 block-1	SENP1 inh	SENP7 inh	SENP8 block-2	SENP6 block	SENP8 confirm	SENP6 conf	SENP7 conf	Casp3 SENP sel	Luc interf
Cc1ccc(C(=O)Nc2ccc3ccccc3n2)cc1	80*	1	86*	11	86*	88*	88*	97*	82*	77*
Clc1ccc(-c2cccs2)nn1	3	2	-1	6	-2	x	x	x	x	x
CCCCNC(=S)N(CCCN(C)C)Cc1cc2cc3c(cc2[nH]c1=O)OCO3	-12	-9	-7	-396	15	x	x	x	x	x
O=C(/C=C/c1cccc(Br)c1)c1ccc2c(c1)OCO2	34	0	-33	3	76*	4	5	-13	-13	10
CCOc1ccc(C(=O)Nc2cccc(C(=O)O)c2C)cc1Cl	93*	-1	98*	11	100*	97*	98*	102*	80*	97*
CC(C)(C)N1C(=O)c2ccccc2NC(=O)C1C(=O)NCc1ccco1 (centres undefined)	x	-3	x	-18	x	x	x	x	x	x
Cn1c(SCC(=O)Nc2ccccc2)nc2ccccc2c1=O	0	0	5	1	13	x	x	x	x	x
CCCCN1C(=O)C(CC(=O)NCCc2ccccn2)CC(C(=O)N(CC)CC)=C1C (centres undefined)	x	-1	x	-1	x	x	x	x	x	x
CCCCc1nnc(NC(=O)Cn2cnc3ccccc3c2=O)s1	3	-1	-9	14	-6	x	x	x	x	x
CCN1CCN(C2=C(NS(=O)(=O)c3ccc(C)cc3)C(=O)c3ccccc3C2=O)CC1	30	-5	21	43*	52*	-4	26	6	3	-4
Cc1ccc(C(=O)c2c3ccc(N)cc3nn2CCC(N)=O)cc1	26	-13	21	-72	57*	14	29	-5	0	-3
COc1ccc2[nH]c(C(=O)Nc3cccc(C)n3)cc2c1	85*	2	86*	-482	91*	92*	92*	100*	92*	58*
O=C1/C(=C/c2cccs2)COc2ccccc21	81*	-3	83*	10	98*	86*	92*	90*	69*	94*
COc1ccc(C(=O)COC(=O)c2cccnc2Cl)c(OC)c1	11	-7	25	-5	35	x	x	x	x	x
COc1ccc(C)cc1NS(=O)(=O)c1ccc2c(c1)CCN2C(C)=O	-3	0	6	11	-7	x	x	x	x	x
Cc1cc(NC(=O)CSCC(=O)Nc2nc3ccccc3s2)no1	1	-3	1	-13	-7	x	x	x	x	x
CCCOc1ccc2cc(-c3ccccn3)c(=O)oc2c1	96*	-88	101*	-402	98*	81*	85*	101*	88*	38
CC(C)(C)c1ccc(/C=N/Nc2ccc(C(=O)O)cc2)cc1	96*	0	99*	-100	100*	100*	101*	104*	94*	99*
O=C(Nc1ccccn1)c1ccc2ccccc2c1O	43	-52	25	i	63*	49	45	76*	63*	59*
CC1(O)c2ccccc2C(=O)N1Cc1ccccc1 (centres undefined)	3	9	3	6	-4	x	x	x	x	x
COc1cc(OC)cc(-c2c(Sc3ccccc3)c3cc(-c4ccc(OC)c(OC)c4)ccc3n2C)c1	x	1	x	-346	x	x	x	x	x	x
O=C(NCCCN1CCOCC1)c1sc2cc(Cl)ccc2c1Cl	-4	2	-5	12	-24	x	x	x	x	x
O=C(Nc1ccc2nsnc2c1)c1ccc2c(c1)OCO2	65*	-1	78*	-275	67*	37	57*	88*	80*	46
CC(/C=C1\SC(=S)N(NS(=O)(=O)c2ccccc2)C1=O)=C\c1ccccc1	80*	1	3	33	96*	92*	92*	37	44	16
